Measurements published in ChEMBL document CHEMBL1268899, “Discovery of potent and selective inhibitors of human reticulocyte 15-lipoxygenase-1” (J Med Chem, 2010).
Activity calls are given as the source filed them. The calls are words filed in the database; no cut-off is given here.

Assays:
[1] = molecular target: T1, Polyunsaturated fatty acid lipoxygenase ALOX15 (Homo sapiens, UniProt P16050); test: Inhibition of human N-terminal His6-tagged reticulocyte 15-lipoxygenase-1 after 15 mins by UV-vis spectrophotometer analysis; conditions: for Ki: read-out: Ki(app)
T1 sequence (P16050 whole entry): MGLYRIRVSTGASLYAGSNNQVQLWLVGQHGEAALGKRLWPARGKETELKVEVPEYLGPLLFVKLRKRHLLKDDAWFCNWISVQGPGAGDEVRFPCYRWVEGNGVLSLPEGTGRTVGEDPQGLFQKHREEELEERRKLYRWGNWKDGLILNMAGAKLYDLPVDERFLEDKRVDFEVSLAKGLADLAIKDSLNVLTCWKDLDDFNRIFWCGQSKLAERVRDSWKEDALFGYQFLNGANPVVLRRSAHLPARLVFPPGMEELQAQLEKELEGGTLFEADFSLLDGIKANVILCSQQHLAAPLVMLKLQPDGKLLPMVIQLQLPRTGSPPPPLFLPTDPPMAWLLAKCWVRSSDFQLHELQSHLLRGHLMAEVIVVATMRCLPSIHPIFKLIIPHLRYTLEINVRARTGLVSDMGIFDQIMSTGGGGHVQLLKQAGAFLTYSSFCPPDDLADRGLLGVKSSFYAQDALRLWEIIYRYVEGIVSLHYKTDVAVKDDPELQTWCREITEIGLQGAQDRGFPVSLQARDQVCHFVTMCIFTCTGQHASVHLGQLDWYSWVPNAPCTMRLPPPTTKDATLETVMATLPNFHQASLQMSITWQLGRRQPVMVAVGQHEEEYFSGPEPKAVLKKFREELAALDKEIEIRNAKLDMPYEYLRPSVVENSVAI

[2] = Solubility of the compound; assay type: physicochemical
[3] = molecular target: T1, Polyunsaturated fatty acid lipoxygenase ALOX15; test: Inhibition of human N-terminal His6-tagged reticulocyte 15-lipoxygenase-1 catalytic site assessed as 15-HPETE formation by Michaelis-Menten equation analysis
[4] = molecular target: T1, Polyunsaturated fatty acid lipoxygenase ALOX15; test: Inhibition of human N-terminal His6-tagged reticulocyte 15-lipoxygenase-1 allosteric site assessed as 15-HPETE formation by Michaelis-Menten equation analysis
[5] = molecular target: T2, Polyunsaturated fatty acid 5-lipoxygenase (Homo sapiens, UniProt P09917); test: Inhibition of human 5-lipoxygenase after 15 mins by UV-vis spectrophotometer analysis
T2 sequence (P09917 whole entry): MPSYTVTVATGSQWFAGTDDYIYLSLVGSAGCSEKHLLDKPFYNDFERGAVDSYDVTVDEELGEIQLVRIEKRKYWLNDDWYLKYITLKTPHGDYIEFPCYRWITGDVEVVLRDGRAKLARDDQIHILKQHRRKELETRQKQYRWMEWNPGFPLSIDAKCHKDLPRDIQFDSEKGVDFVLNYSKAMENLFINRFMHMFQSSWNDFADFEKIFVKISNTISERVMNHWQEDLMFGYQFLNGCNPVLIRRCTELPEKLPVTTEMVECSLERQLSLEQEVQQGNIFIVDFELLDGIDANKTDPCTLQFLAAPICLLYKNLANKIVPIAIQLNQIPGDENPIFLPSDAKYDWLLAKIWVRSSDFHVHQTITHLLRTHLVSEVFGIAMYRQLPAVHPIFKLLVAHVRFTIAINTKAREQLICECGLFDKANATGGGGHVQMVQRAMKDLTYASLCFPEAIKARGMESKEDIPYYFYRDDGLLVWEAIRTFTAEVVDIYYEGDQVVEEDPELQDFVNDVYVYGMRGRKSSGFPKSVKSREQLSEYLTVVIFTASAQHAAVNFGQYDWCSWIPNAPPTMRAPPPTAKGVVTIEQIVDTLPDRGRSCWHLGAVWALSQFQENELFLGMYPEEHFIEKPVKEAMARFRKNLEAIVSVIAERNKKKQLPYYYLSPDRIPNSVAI

[6] = molecular target: T3, Polyunsaturated fatty acid lipoxygenase ALOX15B (Homo sapiens, UniProt O15296); test: Inhibition of human N-terminal His6-tagged epithelial 15-lipoxygenase-2 after 15 mins by UV-vis spectrophotometer analysis
T3 sequence (O15296 whole entry): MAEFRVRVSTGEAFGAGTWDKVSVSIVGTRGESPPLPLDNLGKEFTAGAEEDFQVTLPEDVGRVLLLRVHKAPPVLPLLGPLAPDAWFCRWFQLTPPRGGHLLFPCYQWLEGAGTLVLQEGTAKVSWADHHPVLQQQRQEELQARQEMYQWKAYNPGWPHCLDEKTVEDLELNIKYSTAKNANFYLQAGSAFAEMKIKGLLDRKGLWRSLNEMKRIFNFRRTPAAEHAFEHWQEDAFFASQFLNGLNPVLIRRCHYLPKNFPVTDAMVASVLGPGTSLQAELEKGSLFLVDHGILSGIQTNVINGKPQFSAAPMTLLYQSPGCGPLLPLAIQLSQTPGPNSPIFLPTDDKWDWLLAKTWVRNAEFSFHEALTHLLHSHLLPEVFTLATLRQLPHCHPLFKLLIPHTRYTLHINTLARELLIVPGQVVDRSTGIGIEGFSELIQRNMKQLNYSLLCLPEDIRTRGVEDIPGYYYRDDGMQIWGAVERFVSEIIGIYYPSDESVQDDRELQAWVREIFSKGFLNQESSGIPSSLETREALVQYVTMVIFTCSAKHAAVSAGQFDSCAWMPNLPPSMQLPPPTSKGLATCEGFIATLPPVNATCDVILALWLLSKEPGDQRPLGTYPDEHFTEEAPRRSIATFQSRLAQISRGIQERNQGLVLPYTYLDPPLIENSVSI

[7] = molecular target: T4, Polyunsaturated fatty acid lipoxygenase ALOX12 (Homo sapiens, UniProt P18054); test: Inhibition of human N-terminal His6-tagged platelet 12-lipoxygenase after 15 mins by UV-vis spectrophotometer analysis
T4 sequence (P18054 whole entry): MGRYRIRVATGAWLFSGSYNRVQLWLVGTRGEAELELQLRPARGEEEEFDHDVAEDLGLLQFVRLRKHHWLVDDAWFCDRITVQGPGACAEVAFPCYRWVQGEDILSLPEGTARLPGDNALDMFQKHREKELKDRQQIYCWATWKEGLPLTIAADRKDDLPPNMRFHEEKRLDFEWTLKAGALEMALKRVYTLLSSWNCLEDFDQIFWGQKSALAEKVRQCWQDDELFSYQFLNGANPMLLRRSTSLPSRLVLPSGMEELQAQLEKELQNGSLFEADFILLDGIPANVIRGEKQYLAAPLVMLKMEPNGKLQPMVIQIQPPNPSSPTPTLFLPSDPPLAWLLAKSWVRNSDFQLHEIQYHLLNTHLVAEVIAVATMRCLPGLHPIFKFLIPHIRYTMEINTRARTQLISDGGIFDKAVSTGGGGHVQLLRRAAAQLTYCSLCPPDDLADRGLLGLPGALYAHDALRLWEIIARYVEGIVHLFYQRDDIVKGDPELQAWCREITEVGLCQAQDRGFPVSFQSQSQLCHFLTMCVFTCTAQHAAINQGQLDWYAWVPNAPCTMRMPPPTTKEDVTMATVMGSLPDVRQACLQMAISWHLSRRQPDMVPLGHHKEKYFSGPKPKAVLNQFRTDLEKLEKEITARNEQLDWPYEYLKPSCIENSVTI

Homo sapiens [8] = species: Homo sapiens; test: Selectivity ratio of IC50 for human N-terminal His6-tagged platelet 12-lipoxygenase over IC50 for human N-terminal His6-tagged reticulocyte 15-lipoxygenase-1
Homo sapiens [9] = species: Homo sapiens; test: Selectivity ratio of IC50 for human N-terminal His6-tagged epithelial 15-lipoxygenase-2 over IC50 for human N-terminal His6-tagged reticulocyte 15-lipoxygenase-1
[10] = Selectivity ratio of IC50 for ovine COX1 over IC50 for human N-terminal His6-tagged reticulocyte 15-lipoxygenase-1
Method in brief: (§1)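 COX inhibition: ~2 μg ovine COX-1 or human COX-2 preincubated 20 min with inhibitor, then added to 0.1 M Tris-HCl pH 8.0, 5 mM EDTA, 2 mM phenol, 1 μM hematin, 100 μM arachidonic acid at 37 °C; oxygen consumption via oxygen electrode; ibuprofen and DMSO as controls.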

Homo sapiens [11] = species: Homo sapiens; test: Selectivity ratio of IC50 for human COX2 over IC50 for human N-terminal His6-tagged reticulocyte 15-lipoxygenase-1; method in brief: as §1
Homo sapiens [12] = species: Homo sapiens; test: Selectivity ratio of IC50 for human 5-lipoxygenase over IC50 for human N-terminal His6-tagged reticulocyte 15-lipoxygenase-1
[13] = test system: Radical scavenging activity; test: Antioxidant activity assessed as DPPH free radical scavenging activity at 5 uM; assay type: functional

SMILES: O=C(OCC#CCSc1nnc(-c2cccc3ccccc23)o1)c1ccc(Cl)cc1
- Ki [1]: < 0.01 µM

SMILES: O=C(OCC#CCSc1nnc(-c2cccc3ccccc23)o1)c1ccc(Br)cc1
- Ki [1]: < 0.01 µM

SMILES: O=C(CCC#CCSc1nnc(-c2cccc3ccccc23)o1)c1ccccc1
- solubility [2]: Insoluble

SMILES: O=C(OCC#CCSc1nnc(-c2cccc3ccccc23)o1)c1cnc[nH]1
- Ki [3]: 0.87 µM
- Ki [1]: 1.4 µM
- Ki [4]: 8.1 µM

SMILES: O=C(OCC#CCSc1nnc(-c2cccc3ccccc23)o1)c1ccsc1
- IC50 [5]: > 15 µM
- IC50 [6]: > 100 µM
- IC50 [7]: > 100 µM

SMILES: O=C(OCC#CCSc1nnc(-c2cccc(F)c2)o1)c1ccc(F)cc1
- Ki [1]: < 0.01 µM

SMILES: O=C(OCC#CCSc1nnc(-c2cccc3ccccc23)o1)c1sccc1Cl
- Ki [1]: < 0.01 µM

SMILES: O=C(OCC#CCSc1nnc(-c2cccc3ccccc23)o1)c1sc(Cl)c(Cl)c1Cl
- Ki [1]: < 0.01 µM

SMILES: O=C(OCC#CCSc1nnc(-c2cccc3ccccc23)o1)c1ccc(F)c(F)c1
- Ratio IC50 (Homo sapiens [8]): > 7500
- IC50 [5]: > 30 µM
- IC50 [1]: < 0.01 µM
- Ki [1]: < 0.01 µM
- IC50 [6]: > 100 µM
- Ratio IC50 (Homo sapiens [9]): > 7500
- IC50 [7]: > 100 µM
- Ratio IC50 [10]: > 7500
- Ratio IC50 (Homo sapiens [11]): > 7500

SMILES: O=C(OCC#CCSc1nnc(-c2cccc3ccccc23)o1)c1ccc(F)cc1F
- Ki [1]: < 0.01 µM

SMILES: O=C(OCC#CCSc1nnc(-c2cccc3ccccc23)o1)c1cccnc1F
- Ki [1]: < 0.01 µM

SMILES: O=C(OCC#CCSc1nnc(-c2cccc3ccccc23)o1)c1ccccc1
- Ratio IC50 (Homo sapiens [8]): > 7500
- IC50 [5]: > 20 µM
- IC50 [1]: < 0.01 µM
- Ki [1]: < 0.01 µM
- IC50 [6]: > 100 µM
- Ratio IC50 (Homo sapiens [9]): > 7500
- Ratio IC50 (Homo sapiens [12]): > 2000
- IC50 [7]: > 100 µM
- Ratio IC50 [10]: > 7500
- Ratio IC50 (Homo sapiens [11]): > 7500

SMILES: O=C(NCC#CCSc1nnc(-c2cccc3ccccc23)o1)c1cccs1
- Ki [1]: 2 µM

SMILES: O=C(OCC#CCSc1nnc(-c2cccc3ccccc23)o1)c1sc2ccccc2c1Cl
- Activity [13]: inactive

SMILES: O=C(OCc1ccc(CSc2nnc(-c3cccc4ccccc34)o2)cc1)c1ccc(F)cc1
- Ki [1]: > 70 µM

SMILES: O=C(OCC#CCSc1nnc(-c2cccc3ccccc23)o1)c1cccc(F)c1
- IC50 [5]: > 50 µM
- IC50 [6]: > 100 µM
- IC50 [7]: > 100 µM

SMILES: O=C(OCC#CCSc1nnc(-c2cccc3ccccc23)o1)c1ccc(OC(F)F)cc1
- Ki [1]: < 0.01 µM
